Results: ChEMBL document CHEMBL1123946, “Cholecystokinin antagonists. Synthesis and biological evaluation of 4-substituted 4H-[1,2,4]triazolo[4,3-a][1,4]benzodiazepines” (J Med Chem, 1988)

How the values were obtained:
[1] = Displacement of [125I]CCK from Cholecystokinin receptor of guinea pig brain; design: species or system Cavia porcellus
Summary of the method: (§1)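 Membrane binding: [125I]-CCK-33 to rat pancreas and guinea pig cortex, and [125I]gastrin to guinea pig gastric glands. Values are the means of triplicate determinations.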

Mus musculus [2] = test: Effective dose for antagonism of CCK-8 inhibition of gastric emptying, 1 hr after oral administration; format: functional; conditions: Stomach
Summary of the method: (§2)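 Mice were dosed orally in 0.5% methylcellulose vehicle (N ≥ 10/dose), 1 h, 4 h or 5 h before CCK-8 (80 μg/kg, sc). CCK-8 was given 5 min before a charcoal meal, and gastric emptying was then scored. ED50 is the dose protecting 50% of mice, from regression over at least three dose levels.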

[3] = target: T1, Cholecystokinin receptor type A (Rattus norvegicus, UniProt P30551); test: Displacement of [125I]CCK from Cholecystokinin receptor of rat pancreas; summary of the method: as §1
T1 sequence (P30551 whole entry): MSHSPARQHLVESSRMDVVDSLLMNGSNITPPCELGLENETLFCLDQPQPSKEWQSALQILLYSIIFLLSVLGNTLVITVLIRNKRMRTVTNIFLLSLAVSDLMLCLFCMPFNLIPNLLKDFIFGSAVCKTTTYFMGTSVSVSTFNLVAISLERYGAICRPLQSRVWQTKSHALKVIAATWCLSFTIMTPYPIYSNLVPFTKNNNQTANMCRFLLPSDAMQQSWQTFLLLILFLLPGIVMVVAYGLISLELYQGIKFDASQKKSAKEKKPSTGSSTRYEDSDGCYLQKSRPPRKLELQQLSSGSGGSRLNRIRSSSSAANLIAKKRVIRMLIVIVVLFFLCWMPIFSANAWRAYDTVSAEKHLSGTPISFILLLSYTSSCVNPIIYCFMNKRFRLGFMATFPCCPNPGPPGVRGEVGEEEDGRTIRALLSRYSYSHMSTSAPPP

Mus musculus [4] = test: Effective dose for antagonism of CCK-8 inhibition of gastric emptying, 5 hr after oral administration; format: functional; conditions: Stomach; summary of the method: as §2
[5] = Displacement of [125I]gastrin from guinea pig gastric glands
Mus musculus [6] = test: Effective dose for antagonism of CCK-8 inhibition of gastric emptying, 4 hr after oral administration; format: functional; conditions: Stomach; summary of the method: as §2

Row | SMILES | IC50 [1] | ED50 (Mus musculus [2]) | other results
1 | Cc1nnc2n1-c1ccccc1C(c1ccccc1)=NC2NC(=O)Nc1ccc(Cl)cc1 (stereo not drawn) | 0.12 µM |  | 
2 | O=C(NC1N=C(c2ccccc2F)c2ccccc2-n2cnnc21)c1ccc(Cl)cc1 (stereo not drawn) | 9.3 µM | 0.12 mg/kg | 
3 | Fc1ccccc1C1=N[C@H](Cc2c[nH]c3ccccc23)c2nncn2-c2ccccc21 | ~100 µM |  | 
4 | CN(C)Cc1nnc2n1-c1ccccc1C(c1ccccc1F)=N[C@@H]2Cc1c[nH]c2ccccc12 | ~100 µM |  | 
5 | O=C(NC1N=C(c2ccccc2F)c2ccccc2-n2cnnc21)OCc1ccccc1 (stereo not drawn) | 8 µM |  | 
6 | Fc1ccccc1C1=N[C@H](Cc2c[nH]c3ccccc23)c2nnc(-c3ccccc3)n2-c2ccccc21 | ~100 µM |  | 
7 | O=C(NC1N=C(c2ccccc2)c2ccccc2-n2cnnc21)OCc1ccccc1 (stereo not drawn) | 7.7 µM |  | IC50 [3]: 0.1 µM
8 | O=C(NC1N=C(c2ccccc2F)c2ccccc2-n2cnnc21)c1cc2ccccc2[nH]1 (stereo not drawn) | 0.053 µM | 0.02 mg/kg | ED50 (Mus musculus [4]): 0.12 mg/kg
9 | Fc1ccccc1C1=N[C@H](Cc2c[nH]c3ccccc23)c2nnc(C(Cl)(Cl)Cl)n2-c2ccccc21 | > 100 µM |  | 
10 | Cc1nnc2n1-c1ccccc1C(c1ccccc1F)=N[C@@H]2Cc1c[nH]c2ccccc12 | 39 µM | 76 mg/kg | ED50 (Mus musculus [4]): 200 mg/kg; IC50 [5]: 12 µM
11 | O=C(Nc1ccc(Cl)cc1)NC1N=C(c2ccccc2)c2ccccc2-n2cnnc21 (stereo not drawn) | 0.48 µM |  | 
12 | Cc1nnc2n1-c1ccccc1C(c1ccccc1F)=NC2NC(=O)c1cc2ccccc2[nH]1 (stereo not drawn) | 0.008 µM | 0.05 mg/kg | IC50 [3]: 0.0002 µM; ED50 (Mus musculus [6]): 0.13 mg/kg
13 | Cc1nnc2n1-c1ccc(Cl)cc1C(c1ccccc1)=NC2 [ALPRAZOLAM] | > 100 µM |  | IC50 [3]: 64 µM
14 | CN1C(=O)[C@@H](NC(=O)c2cc3ccccc3[nH]2)N=C(c2ccccc2)c2ccccc21 [DEVAZEPIDE] |  | 0.04 mg/kg | ED50 (Mus musculus [4]): 0.06 mg/kg
15 | Cc1nnc2n1-c1ccc(Cl)cc1C(c1ccccc1Cl)=NC2 [TRIAZOLAM] | > 100 µM |  | IC50 [3]: 39 µM
